# Data reported in ChEMBL document CHEMBL1140191, “Lynamicins A-E, chlorinated bisindole pyrrole antibiotics from a novel marine actinomycete” (J Nat Prod, 2008).
# Key:
# [1] = test system: Staphylococcus epidermidis; assay: Antibacterial activity against multi drug-resistant Staphylococcus epidermidis ATCC 700582 after 14 to 16 hrs by serial microbroth dilution method; format: functional
# How it was run: (§1)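 Broth microdilution MIC per NCCLS standards in cation-adjusted Mueller-Hinton broth, without CO2. Final inoculum approximately 5 × 10^5 cfu/mL. Incubated 35 °C for 14-16 h. MIC taken as the lowest drug concentration preventing visible growth.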
# [2] = test system: Haemophilus influenzae; assay: Antibacterial activity against Haemophilus influenzae ATCC 49766 after 14 to 16 hrs; format: functional
# How it was run: (§2)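 Serial microbroth dilution (NCCLS) in Haemophilus Test Medium in a CO2 incubator. Final inoculum about 5 × 10^5 cfu/mL, 35 °C for 14-16 h. MIC is the lowest drug concentration preventing visible growth.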
# [3] = test system: Staphylococcus aureus; assay: Antibacterial activity against methicillin-sensitive Staphylococcus aureus ATCC 29213 after 14 to 16 hrs by serial microbroth dilution method; format: functional
# How it was run: (§3)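 NCCLS broth microdilution in cation-adjusted Mueller-Hinton broth, no CO2 incubation. Final inoculum about 5 × 10^5 cfu/mL. Plates held at 35 °C for 14-16 h. MIC read as the lowest concentration with no visible bacterial growth.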
# [4] = test system: Haemophilus influenzae; assay: Antibacterial activity against Haemophilus influenzae ATCC […] after 14 to 16 hrs; format: functional; how it was run: as §2
# [5] = test system: Staphylococcus aureus; assay: Antibacterial activity against methicillin-resistant Staphylococcus aureus ATCC 43300 after 14 to 16 hrs by serial microbroth dilution method; format: functional; how it was run: as §1
# [6] = test system: Streptococcus pneumoniae; assay: Antibacterial activity against penicillin-resistant Streptococcus pneumoniae ATCC 51915after 14 to 16 hrs; format: functional
# How it was run: (§4)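 Serial microbroth dilution MIC per NCCLS in cation-adjusted Mueller-Hinton broth II with lysed horse blood. Incubated in a CO2 incubator at 35 °C for 14-16 h. Final inoculum approximately 5 × 10^5 cfu/mL. MIC read as the lowest concentration with no visible growth.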
# [7] = test system: Enterococcus faecalis; assay: Antibacterial activity against vancomycin-sensitive Enterococcus faecalis ATCC 29212 after 14 to 16 hrs by serial microbroth dilution method; format: functional; how it was run: as §3
# [8] = test system: Enterococcus faecium; assay: Antibacterial activity against vancomycin-resistant Enterococcus faecium ATCC 700221 after 14 to 16 hrs by serial microbroth dilution method; format: functional; how it was run: as §1
# [9] = test system: Escherichia coli; assay: Antibacterial activity against Escherichia coli imp permeable mutant after 14 to 16 hrs by serial microbroth dilution method; format: functional; how it was run: as §1
# [10] = test system: Staphylococcus epidermidis; assay: Antibacterial activity against multi drug-resistant Staphylococcus epidermidis ATCC 700578 after 14 to 16 hrs by serial microbroth dilution method; format: functional; how it was run: as §1
# [11] = test system: Streptococcus pneumoniae; assay: Antibacterial activity against penicillin-sensitive Streptococcus pneumoniae ATCC 49619 after 14 to 16 hrs; format: functional; how it was run: as §4
# [12] = test system: Herpesviridae sp.; assay: Antiviral activity against HSV; format: functional, organism-based
compound,measurement,setting,value
Clc1cc2[nH]cc(-c3c[nH]cc3-c3c[nH]c4cc(Cl)c(Cl)cc34)c2cc1Cl [LYNAMICIN C],MIC,[1],2.3 µM
same,MIC,[2],15 µM
same,MIC,[3],2.5 µM
same,MIC,[4],9.2 µM
same,MIC,[5],3.5 µM
same,MIC,[6],46 µM
same,MIC,[7],5.8 µM
same,MIC,[8],4.6 µM
same,MIC,[9],15 µM
same,MIC,[10],2.3 µM
same,MIC,[11],46 µM
COC(=O)c1[nH]c(C(=O)OC)c(-c2c[nH]c3ccc(Cl)cc23)c1-c1c[nH]c2ccc(Cl)cc12 [LYNAMICIN D],MIC,[1],8.3 µM
same,MIC,[2],17 µM
same,MIC,[3],6.2 µM
same,MIC,[4],10 µM
same,MIC,[5],6.2 µM
same,MIC,[6],42 µM
same,MIC,[7],17 µM
same,MIC,[8],17 µM
same,MIC,[9],> 67 µM
same,MIC,[10],8.3 µM
same,MIC,[11],50 µM
COC(=O)c1[nH]c(C(=O)OC)c(-c2c[nH]c3ccc(Cl)cc23)c1-c1c[nH]c2ccccc12 [LYNAMICIN E],MIC,[1],> 72 µM
same,MIC,[2],> 72 µM
same,MIC,[3],> 45 µM
same,MIC,[4],> 72 µM
same,MIC,[5],27 µM
same,MIC,[6],> 72 µM
same,MIC,[7],> 54 µM
same,MIC,[8],> 54 µM
same,MIC,[9],> 72 µM
same,MIC,[10],45 µM
same,MIC,[11],> 72 µM
COC(=O)c1[nH]c(C(=O)OC)c(-c2c[nH]c3ccccc23)c1-c1c[nH]c2ccccc12 [LYCOGARUBIN C],IC50,[12],17.2 µg/mL
O=C(O)c1[nH]c(C(=O)O)c(-c2c[nH]c3ccccc23)c1-c1c[nH]c2ccccc12 [LYCOGALIC ACID A],IC50,[12],17.2 µg/mL
COC(=O)c1[nH]cc(-c2c[nH]c3cc(Cl)c(Cl)cc23)c1-c1c[nH]c2ccc(Cl)cc12 [LYNAMICIN B],MIC,[1],2.2 µM
same,MIC,[2],13 µM
same,MIC,[3],1.8 µM
same,MIC,[4],4.4 µM
same,MIC,[5],2.2 µM
same,MIC,[6],18 µM
same,MIC,[7],3.3 µM
same,MIC,[8],4.4 µM
same,MIC,[9],13 µM
same,MIC,[10],2.2 µM
same,MIC,[11],18 µM
COC(=O)c1[nH]cc(-c2c[nH]c3ccc(Cl)cc23)c1-c1c[nH]c2ccc(Cl)cc12 [LYNAMICIN A],MIC,[1],9.5 µM
same,MIC,[2],28 µM
same,MIC,[3],4.3 µM
same,MIC,[4],38 µM
same,MIC,[5],4.7 µM
same,MIC,[6],57 µM
same,MIC,[7],19 µM
same,MIC,[8],19 µM
same,MIC,[9],16 µM
same,MIC,[10],9.5 µM
same,MIC,[11],57 µM
